Activity calls are given as the source filed them. The rule behind the calls is not given here.
Columns and labels:
[1] = Cytotoxicity against mouse 3T3-L1 cells transfected with Lenti-PPARgamma-Luc reporter assessed as cell viability at 4 uM incubated for 48 hrs by CCK-8 assay relative to control; type: toxicity, cell-based; settings: read-out: Activity
How it was run: (§1)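 3T3-L1-Lenti-PPARγ-Luc reporter cells (lentivirus-transduced) exposed to alkaloids at a range of concentrations. Viability by CCK-8, absorbance at 450 nm, relative to control, used to set maximum noncytotoxic concentrations. Triplicate.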

[2] = Cytotoxicity against mouse 3T3-L1 cells transfected with Lenti-PPARgamma-Luc reporter assessed as cell viability at 10 uM incubated for 48 hrs by CCK-8 assay relative to control; type: toxicity, cell-based; settings: read-out: Activity; how it was run: as §1
[3] = Cytotoxicity against mouse 3T3-L1 cells transfected with Lenti-PPARgamma-Luc reporter assessed as cell viability at 7.5 uM incubated for 48 hrs by CCK-8 assay relative to control; type: toxicity, cell-based; settings: read-out: Activity; how it was run: as §1
[4] = tested on: 3T3-L1; assay: Inhibition of adipogenesis in mouse 3T3-L1 cells assessed as downregulation of PPARgamma relative protein level […] by Western blot analysis; type: functional, cell-based
How it was run: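 Differentiated 3T3-L1 adipocytes treated with alkaloids at several doses. Lysed in RIPA with PMSF on ice for 30 min. Proteins transferred to PVDF and blocked with 5% skim milk for 2 h at 25 °C. Primary antibody 2 h, HRP secondary 1 h. PPARγ protein level expressed relative to control. n = 3.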

[5] = Cytotoxicity against mouse 3T3-L1 cells assessed as cell viability at 10 uM incubated for 48 hrs by CCK-8 assay relative to control; type: toxicity, cell-based; settings: read-out: Activity
How it was run: (§2)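 3T3-L1 preadipocytes seeded at 1 × 10^3 cells/well and left 12 h, then exposed to alkaloids for 48 h. Viability by CCK-8, absorbance at 450 nm, relative to control. Lovastatin 5 μM included. Mean ± SD, n = 3.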

[6] = Cytotoxicity against mouse 3T3-L1 cells transfected with Lenti-PPARgamma-Luc reporter assessed as cell viability at 0.1 uM incubated for 48 hrs by CCK-8 assay relative to control; type: toxicity, cell-based; settings: read-out: Activity; how it was run: as §1
[7] = Cytotoxicity against mouse 3T3-L1 cells transfected with Lenti-PPARgamma-Luc reporter assessed as cell viability at 5 uM incubated for 48 hrs by CCK-8 assay relative to control; type: toxicity, cell-based; settings: read-out: Activity; how it was run: as §1
[8] = Cytotoxicity against mouse 3T3-L1 cells transfected with Lenti-PPARgamma-Luc reporter assessed as cell viability at 2 uM incubated for 48 hrs by CCK-8 assay relative to control; type: toxicity, cell-based; settings: read-out: Activity; how it was run: as §1
[9] = Cytotoxicity against mouse 3T3-L1 cells assessed as cell viability at 7.5 uM incubated for 48 hrs by CCK-8 assay relative to control; type: toxicity, cell-based; settings: read-out: Activity; how it was run: as §2
[10] = Cytotoxicity against mouse 3T3-L1 cells transfected with Lenti-PPARgamma-Luc reporter assessed as cell viability at 1 uM incubated for 48 hrs by CCK-8 assay relative to control; type: toxicity, cell-based; settings: read-out: Activity; how it was run: as §1
[11] = Cytotoxicity against mouse 3T3-L1 cells assessed as cell viability at 1 uM incubated for 48 hrs by CCK-8 assay relative to control; type: toxicity, cell-based; settings: read-out: Activity; how it was run: as §2
[12] = tested on: 3T3-L1; assay: Anti-adipogenic activity in mouse 3T3-L1 preadipocytes assessed as inhibition of lipid accumulation incubated for 6 days by Nile Red staining based fluorescence microscopic analysis; type: functional, cell-based; settings: time 6.0 day
[13] = Cytotoxicity against mouse 3T3-L1 cells transfected with Lenti-PPARgamma-Luc reporter assessed as cell viability at 3 uM incubated for 48 hrs by CCK-8 assay relative to control; type: toxicity, cell-based; settings: read-out: Activity; how it was run: as §1
[14] = Cytotoxicity against mouse 3T3-L1 cells assessed as cell viability at 3 uM incubated for 48 hrs by CCK-8 assay relative to control; type: toxicity, cell-based; settings: read-out: Activity; how it was run: as §2
[15] = tested on: 3T3-L1; assay: Anti-adipogenic activity in mouse 3T3-L1 cells transfected with Lenti-PPARgamma-Luc reporter assessed as inhibition of PPARgamma expression by luminescence based microplate reader analysis; type: functional, cell-based
[16] = Cytotoxicity against mouse 3T3-L1 cells assessed as cell viability at 5 uM incubated for 48 hrs by CCK-8 assay relative to control; type: toxicity, cell-based; settings: read-out: Activity; how it was run: as §2
[17] = Cytotoxicity against mouse 3T3-L1 cells transfected with Lenti-PPARgamma-Luc reporter assessed as cell viability at 2.5 uM incubated for 48 hrs by CCK-8 assay relative to control; type: toxicity, cell-based; settings: read-out: Activity; how it was run: as §1
[18] = Cytotoxicity against mouse 3T3-L1 cells transfected with Lenti-PPARgamma-Luc reporter assessed as cell viability at 20 uM incubated for 48 hrs by CCK-8 assay relative to control; type: toxicity, cell-based; settings: read-out: Activity; how it was run: as §1
[19] = Cytotoxicity against mouse 3T3-L1 cells assessed as cell viability at 20 uM incubated for 48 hrs by CCK-8 assay relative to control; type: toxicity, cell-based; settings: read-out: Activity; how it was run: as §2
[20] = Cytotoxicity against mouse 3T3-L1 cells transfected with Lenti-PPARgamma-Luc reporter assessed as cell viability at 15 uM incubated for 48 hrs by CCK-8 assay relative to control; type: toxicity, cell-based; settings: read-out: Activity; how it was run: as §1
[21] = Cytotoxicity against mouse 3T3-L1 cells assessed as cell viability at 15 uM incubated for 48 hrs by CCK-8 assay relative to control; type: toxicity, cell-based; settings: read-out: Activity; how it was run: as §2
[22] = Cytotoxicity against mouse 3T3-L1 cells assessed as cell viability at 25 uM incubated for 48 hrs by CCK-8 assay relative to control; type: toxicity, cell-based; settings: read-out: Activity; how it was run: as §2
[23] = Cytotoxicity against mouse 3T3-L1 cells assessed as cell viability at 2.5 uM incubated for 48 hrs by CCK-8 assay relative to control; type: toxicity, cell-based; settings: read-out: Activity; how it was run: as §2

## C=C(c1ccc(O)c(Oc2cc3c(cc2OC)CCN(C)[C@@H]3Cc2ccc(OC)cc2)c1)[C@H]1c2cc(O)c(OC)cc2CCN1C
[1]
  viability at 48 h, 4 µM: > 80%
[2]
  viability at 48 h, 10 µM: < 80%
[3]
  viability at 48 h, 7.5 µM: < 80%
[4]
  inhibition: Active
[5]
  viability at 48 h, 10 µM: < 80%
[6]
  viability at 48 h, 0.1 µM: > 80%
[7]
  viability at 48 h, 5 µM: > 80%
[8]
  viability at 48 h, 2 µM: > 80%
[9]
  viability at 48 h, 7.5 µM: < 80%
[10]
  viability at 48 h, 1 µM: > 80%
[11]
  viability at 48 h, 1 µM: > 80%
[12]
  Activity: Dose-Dependent Effect
[13]
  viability at 48 h, 3 µM: > 80%
[14]
  viability at 48 h, 3 µM: > 80%
[15]
  Activity: Dose-Dependent Effect
  IC50: 4.5 µM
[16]
  viability at 48 h, 5 µM: > 80%

## C=C(c1ccc(OC)cc1)[C@@H]1c2cc(Oc3cc(C[C@H]4c5cc(OC)c(OC)cc5CCN4C)ccc3O)c(OC)cc2CCN1C
[17]
  viability at 48 h, 2.5 µM: > 80%
[2]
  viability at 48 h, 10 µM: > 80%
[3]
  viability at 48 h, 7.5 µM: > 80%
[18]
  viability at 48 h, 20 µM: < 80%
[4]
  inhibition: Active
[5]
  viability at 48 h, 10 µM: > 80%
[6]
  viability at 48 h, 0.1 µM: > 80%
[19]
  viability at 48 h, 20 µM: < 80%
[7]
  viability at 48 h, 5 µM: > 80%
[20]
  viability at 48 h, 15 µM: > 80%
[21]
  viability at 48 h, 15 µM: > 80%
[10]
  viability at 48 h, 1 µM: > 80%
[22]
  viability at 48 h, 25 µM: < 80%
[12]
  Activity: Dose-Dependent Effect
[15]
  Activity: Dose-Dependent Effect
[16]
  viability at 48 h, 5 µM: > 80%

## C=C(c1ccc(O)c(Oc2cc3c(cc2OC)CCN(C)[C@@H]3Cc2ccc(OC)cc2)c1)[C@@H]1c2cc(O)c(OC)cc2CCN1C
[17]
  viability at 48 h, 2.5 µM: > 80%
[2]
  viability at 48 h, 10 µM: > 80%
[23]
  viability at 48 h, 2.5 µM: > 80%
[3]
  viability at 48 h, 7.5 µM: > 80%
[18]
  viability at 48 h, 20 µM: < 80%
[4]
  inhibition: Active
[5]
  viability at 48 h, 10 µM: > 80%
[6]
  viability at 48 h, 0.1 µM: > 80%
[19]
  viability at 48 h, 20 µM: < 80%
[7]
  viability at 48 h, 5 µM: > 80%
[20]
  viability at 48 h, 15 µM: < 80%
[21]
  viability at 48 h, 15 µM: < 80%
[10]
  viability at 48 h, 1 µM: > 80%
[12]
  Activity: Dose-Dependent Effect
[15]
  Activity: Dose-Dependent Effect
  IC50: 8.8 µM
[16]
  viability at 48 h, 5 µM: > 80%

## COc1ccc(C[C@@H]2c3cc(Oc4cc(C[C@@H]5c6cc(OC)c(OC)cc6CCN5C)ccc4O)c(OC)cc3CCN2C)cc1 [NEFERINE]
[17]
  viability at 48 h, 2.5 µM: > 80%
[2]
  viability at 48 h, 10 µM: > 80%
[23]
  viability at 48 h, 2.5 µM: > 80%
[3]
  viability at 48 h, 7.5 µM: > 80%
[18]
  viability at 48 h, 20 µM: < 80%
[4]
  inhibition: Active
[5]
  viability at 48 h, 10 µM: > 80%
[6]
  viability at 48 h, 0.1 µM: > 80%
[19]
  viability at 48 h, 20 µM: < 80%
[7]
  viability at 48 h, 5 µM: > 80%
[20]
  viability at 48 h, 15 µM: < 80%
[21]
  viability at 48 h, 15 µM: < 80%
[10]
  viability at 48 h, 1 µM: > 80%
[12]
  Activity: Dose-Dependent Effect
[15]
  Activity: Dose-Dependent Effect
  IC50: 6.1 µM
[16]
  viability at 48 h, 5 µM: > 80%

## COc1ccc(C[C@@H]2c3cc(Oc4cc(C[C@@H]5c6cc(O)c(OC)cc6CCN5C)ccc4O)c(OC)cc3CCN2C)cc1 [ISOLIENSININE]
[17]
  viability at 48 h, 2.5 µM: > 80%
[2]
  viability at 48 h, 10 µM: > 80%
[23]
  viability at 48 h, 2.5 µM: > 80%
[3]
  viability at 48 h, 7.5 µM: > 80%
[18]
  viability at 48 h, 20 µM: < 80%
[4]
  inhibition: Active
[5]
  viability at 48 h, 10 µM: > 80%
[6]
  viability at 48 h, 0.1 µM: > 80%
[19]
  viability at 48 h, 20 µM: < 80%
[7]
  viability at 48 h, 5 µM: > 80%
[20]
  viability at 48 h, 15 µM: < 80%
[21]
  viability at 48 h, 15 µM: < 80%
[10]
  viability at 48 h, 1 µM: > 80%
[12]
  Activity: Dose-Dependent Effect
[15]
  Activity: Dose-Dependent Effect
[16]
  viability at 48 h, 5 µM: > 80%

## CC[C@H](C)C(=O)O[C@H]1C[C@@H](C)C=C2C=C[C@H](C)[C@H](CC[C@@H]3C[C@@H](O)CC(=O)O3)[C@H]21 [LOVASTATIN]
[16]
  viability at 48 h, 5 µM: > 80%

## COc1ccc(C[C@@H]2c3cc(Oc4cc(/C=C5\CN(C)CCc6cc(OC)c(OC)cc65)ccc4O)c(OC)cc3CCN2C)cc1
[17]
  viability at 48 h, 2.5 µM: > 80%
[2]
  viability at 48 h, 10 µM: > 80%
[3]
  viability at 48 h, 7.5 µM: > 80%
[18]
  viability at 48 h, 20 µM: < 80%
[4]
  inhibition: Active
[5]
  viability at 48 h, 10 µM: > 80%
[6]
  viability at 48 h, 0.1 µM: > 80%
[19]
  viability at 48 h, 20 µM: < 80%
[7]
  viability at 48 h, 5 µM: > 80%
[20]
  viability at 48 h, 15 µM: > 80%
[21]
  viability at 48 h, 15 µM: > 80%
[10]
  viability at 48 h, 1 µM: > 80%
[22]
  viability at 48 h, 25 µM: < 80%
[12]
  Activity: Dose-Dependent Effect
[15]
  Activity: Dose-Dependent Effect
[16]
  viability at 48 h, 5 µM: > 80%

## C=C(c1ccc(O)c(Oc2cc3c(cc2OC)CCN(C)[C@@H]3Cc2ccc(OC)cc2)c1)[C@@H]1c2cc(OC)c(OC)cc2CCN1C
[17]
  viability at 48 h, 2.5 µM: > 80%
[2]
  viability at 48 h, 10 µM: > 80%
[3]
  viability at 48 h, 7.5 µM: > 80%
[18]
  viability at 48 h, 20 µM: < 80%
[4]
  inhibition: Active
[5]
  viability at 48 h, 10 µM: > 80%
[6]
  viability at 48 h, 0.1 µM: > 80%
[19]
  viability at 48 h, 20 µM: < 80%
[7]
  viability at 48 h, 5 µM: > 80%
[20]
  viability at 48 h, 15 µM: > 80%
[21]
  viability at 48 h, 15 µM: > 80%
[10]
  viability at 48 h, 1 µM: > 80%
[22]
  viability at 48 h, 25 µM: < 80%
[12]
  Activity: Dose-Dependent Effect
[15]
  Activity: Dose-Dependent Effect
  IC50: 10.7 µM
[16]
  viability at 48 h, 5 µM: > 80%

Reference: ChEMBL document CHEMBL5385940 (J Nat Prod, 2024)
